System: MS2 coat protein
Experiment: apparent Kd, MS2 coat protein; higher = weaker binding; RNA-MaP array; FMN 200 µM where present
Summary of the method: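 Designs on Illumina sequencing-chip clusters, transcribed by stalled E. coli RNA polymerase, were exposed to SNAP-549-labelled MS2 coat protein in doubling steps from 0.7 or 1.5 nM up to 3 µM, without and then with constant ligand. The buffer held 100 mM Tris-HCl pH 7.5, 80 mM KCl, 4 mM MgCl2, BSA, DTT, yeast tRNA and Tween-20. Apparent Kd values are medians of filtered per-cluster binding-curve fits to green signal normalised to red-channel RNA signal and control-cluster median Fmax.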

[1] = designed as: OFF switch for flavin mononucleotide, no ligand
[2] = ligand present: flavin mononucleotide, designed as: OFF switch for flavin mononucleotide
[3] = designed as: ON switch for flavin mononucleotide, no ligand
[4] = ligand present: flavin mononucleotide, designed as: ON switch for flavin mononucleotide

| Sequence | apparent Kd [1] [nM] | apparent Kd [2] [nM] | apparent Kd [3] [nM] | apparent Kd [4] [nM] |
| --- | --- | --- | --- | --- |
| UGAUAGGACAGAGGAUAUACGUGCUAGAGAUACUAGCAAAAUAUCCUCACAUGAGGAUCACCCAUGUAGAAGGCUGUCCUAUCU | 18 | 83.3 |  |  |
| AAUACAUGAGGAUCACCCAUGUUAUGUUCAAACAAUAUGAGUGAGGAUAUACUGAGUUAGUUAUGGUAGAAGGCACUGGGUUCA |  |  | 56.3 | 36.2 |
| ACAAAUCGAGGAUAUACAUGAGGAUCACCCAUGUGGAGUCCACUGCGCGGUUCUCAGCGUAGAAGGCGAAAACA | 46.3 | 89.8 |  |  |
| CUAAAUUAGUAGAAGGACGGAGAGUAAGAAGUCGUAGGAUAUACAUAAGACAUGAGGAUCACCCAUGUGUGUAUGUUGGGUAUG | 6.54 | 6.65 |  |  |
| AAUAUGUUGCAGAAGGCUAUAUUGUUGUAGUACCUCAUGACAUGAGGAUCACCCAUGUUUGUGUUGGAGGAUAUGCAAUAUAUU | 7.82 | 7.07 |  |  |
| CAGUGCUGUUGAGAGGAUAUGCGGCGACGGACAUGAGGAUCACCCAUGUUAGCGACAGCGUUGCGGCAGAAGGCUCUGCCCGCUA |  |  | 52.3 | 23.1 |
| GCCUCACAUGAGGAUCACCCAUGUCAGGAUAUGCCGAUCUUAUGGUCUGGUACGACGAGCAGAAGGGACAUGCA | 19.5 | 57.9 |  |  |
| AAGAUGUUAGGAUAUGCUGCUCGUCACAAAAGUGAUGAGUAGCAGAAGGAACAUGAGGAUCACCCAUGUAAAGA | 31 | 55.3 |  |  |
| GGGCCGAAAGGCCCGCGGGCCCGGGAGGAUAUACAUGAGGAUCACCCAUGUCCGGCGAAAGCCGGGUAGAAGGCCCGGGCCCGC | 5.38 | 7.03 |  |  |
| CCUUUAUUUUCAGGAUAUCCGUUUAGGUAGAUAACAUGAGGAUCACCCAUGUCCAUGUUGUAAGUGGAGAAGGGAAAGAGUGGG |  |  | 182 | 120 |
| CAGCUGAAAGUCAGGAUAUCUAGAGCUUCGGCUCUAGAGAAGGGACAUGAGGAUCACCCAUGUGGUCACAGCUG | 1420 | 149 |  |  |
| GGGCUGUCAGGAUAUUGAUCGUGAUCGGAAAUGAUCGUGAUCGAGAAGGGACAUGAGGAUCACCCAUGUGGCCC | 30.8 | 33 |  |  |
| AGACCAGUUCUAGGAUAUGUGUGACGUGAGUAAACAGAAGGAGAACAUGAGGAUCACCCAUGUGGGCCAAUCAUCCUCACGUGG | 44.9 | 371 |  |  |
| UGAUAGGACAGAGGAUAUACGGAUAGGAUCUACUAUCUUCCUUAAAUAACAUGAGGAUCACCCAUGUAGAAGGCUGUCCUAUCU | 18.2 | 65.2 |  |  |
| GAUCGACAUGAGGAUCACCCAUGUCAGGAUAUCGUCACUGGAGCUUCGGCUCCAGUGACGAGAAGGGACAUAAU | 31.9 | 44.6 |  |  |
| CAAUUUAUGUCAGGAUAUACAAUACAAUGAUUAGUAGAAGGGAUUAAUACAUGAGGAUCACCCAUGUCAUGUGUCAUCGUAACC | 22.3 | 17.4 |  |  |
| GGAUAGGACAGAGGAUAUACAGAUAGGAUCUACUAUCAAACAAUCCUCACAUGAGGAUCACCCAUGUAGAAGGCUGUCCUAUCG | 103 | 688 |  |  |
| GAGGAUAGAGGAUAUGCAUAGAUACGGAUUCGUGUAGUACUACAUGAGGAUCACCCAUGUAGAAGGCUGUCCAG | 12.7 | 22 |  |  |
| ACUACGUUAGCGAUAUGAUCGAGAGAUCAUGUCGCUAUAUUUAGAAGGACAUGAGGAUCACCCAUGUAGGAUAUGGGUCGUGGA |  |  | 158 | 35.7 |
| UACGUACAGAAGAACGCCGGGUCCAGAAGGGACAUGAGGAUCACCCAUGUACCGUUGAUUGCUUGUCAGGAUAUGGACCCGGCC | 6.32 | 21.8 |  |  |
| GAACCACAUGAGGAUCACCCAUGUCUAAGAAAUUAAGGAUAUGCACAAAAGGAAAUAACUGCAGAAGGUAAACGAA |  |  | 33.4 | 27.4 |
| CGGAACAUGAGGAUCACCCAUGUAGCUACUUAAAGGUGCUACAGAAGGGACAUUGCGCGUCAUGGUCAGGAUAUGUAGGGCUGA |  |  | 379 | 108 |
| CGGGCUGCUGUGAGGAUAUGCCUGUGGGUGCGUGGGUAGAAGGCACAUGAGGAUCACCCAUGUCCUGCGGCUCG | 736 | 537 |  |  |

— the EternaBench riboswitch data
